# Rows were chosen to be rich in hits. Some 1.9% of all compounds tested hit in one or more screens of this group.
# SUMO HTRF inh: inhibitors of human SUMOylation (UBC9). 290,000 compounds, 0.36% hits. HTRF SUMOylation assay, SAE1/SAE2 + UBC9, in vitro. inhibition, % at 35 µM. P63279; in the data active = inhibition above about 50%, passing the limit was not always enough
# Target sequence (P63279 whole entry, looked up): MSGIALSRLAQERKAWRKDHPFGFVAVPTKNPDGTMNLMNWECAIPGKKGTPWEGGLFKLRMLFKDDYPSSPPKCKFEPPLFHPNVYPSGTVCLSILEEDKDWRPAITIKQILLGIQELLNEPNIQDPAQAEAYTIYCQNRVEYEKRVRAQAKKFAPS
# IMP-1 inhibitor: inhibitors of Pseudomonas aeruginosa IMP-1 metallo-beta-lactamase; purified IMP-1, nitrocefin hydrolysis, epi-absorbance fluorescence; inhibition, % at 5.6 µM; 290,000 compounds, 0.45% hits; AID 1556;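 active = inhibition above the mean plus 3 SD of all compounds in the same screening run, cut at about 4.5% in these data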;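 note: 0% = IMP-1 with DMSO and 100% = DMSO wells lacking enzyme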
#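 System – purified recombinant IMP-1 beta-lactamase · Input – IMP-1 dispensed at 0.2 nM · Timing – 15 min preincubation plus 25 min reaction at 25 °C · Signal – Epi-absorbance fluorescence, 480 nm excitation, 530 nm emission · Measure – percent IMP-1 inhibition derived from blank-referenced optical density · Controls – Enzyme-plus-DMSO low control, enzyme-free DMSO high control · Replication – singlicate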
# T cell modulator: T cell immune modulators affecting CD8 T cell-vesicle binding; response (vesicle binding), % at 7 µM; 330,000 compounds, 0.068% hits; AID 2052; 2C CD8+ T cell-vesicle binding, flow cytometry; hits give low values;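 active = response, share of CD8 T cells binding vesicles, and their 90th percentile fluorescence all below set limits, cut at about 80% in these data, passing the limit was not always enough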;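 note: values below 100% mean blocked vesicle binding to the CD8+ T cells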
#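 Incubation: binding step 1.5 h, 37 °C, antibody labelling 20 min, ice; system: murine 2C transgenic CD8+ T lymphocytes; technique: cytometric PE anti-B7-1 and Alexa647 anti-CD8 signals after 1% paraformaldehyde fixation; also added: QL9-charged Drosophila Ld/ICAM-1/B7-1 vesicles; control set: naked versus QL9-loaded vesicles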
# CTSL1 counter: blocks F. hepatica cathepsin L1 in PFM18AAP counter-screen | inhibition, % at 5.96 µM | 300,000 compounds, 0.49% hits | AID 1906 | recombinant F. hepatica cathepsin L1, Z-Leu-Arg-MCA fluorescence;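 active = inhibition above the mean of all tested compounds plus 3 SD, set per screening campaign, cut at about 17% in these data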;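 note: 0% = plate median of test compound wells and 100% = 1 µM Z-Phe-Ala-diazomethylketone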
# VIM-2 inh: blocks Pseudomonas aeruginosa VIM-2 metallo-beta-lactamase; purified VIM-2, nitrocefin hydrolysis, epi-absorbance fluorescence; inhibition, % at 5.6 µM; 290,000 compounds, 0.89% hits; AID 1527;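 active = inhibition above the mean of all tested compounds plus 3 SD, cutoff set per screening run, cut at about 7.5% in these data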;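 note: red hydrolysis product quenches plate fluorescence so inhibitors raise well fluorescence; 0% = enzyme with DMSO and 100% = DMSO without enzyme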
# p-CIP stab down: compounds decreasing mouse p/CIP protein stability; Q05BA5; 290,000 compounds, 0.01% hits; AID 1984; decrease of EGFP signal, % at 10 µM; F442A p/CIP-EGFP cells, EGFP fluorescence, 16 h;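 active = EGFP signal decrease of at least 30% at 10 µM or well 3 SD below plate mean, unless failing retest; inactive = the rest, including hits failing retest or dose response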
# Active calls of the source: *; i = inactive; / = no result shown.
SMILES,SUMO HTRF inh,IMP-1 inhibitor,T cell modulator,CTSL1 counter,VIM-2 inh,p-CIP stab down
CC(=O)NC1=C(NC2CCS(=O)(=O)C2)C(=O)c2ccccc2C1=O (stereo not given),-17,-3,103,1,-3,-6
COc1cccc(NC(=O)CSc2ccc3nnc(CCNC(=O)c4ccccc4)n3n2)c1,0,-4,289,0,-1,4
O=C(O)C1Nc2c(O)cccc2C2C=CCC12 (stereo not given),97*,-2,257,-3,12*,5
COc1cc(NC(=O)c2cc3sccc3n2C)cc(OC)c1,9,6.4*,303,4,1,-1
Cc1ccc(CNS(=O)(=O)c2ccc(F)c(F)c2)n1C,9,-1,206,24*,-1,-28
CSc1ccccc1C(=O)NCc1ccc(F)cc1,15,-1,522,32*,-2,-3
Cc1cc(Cl)cc2c(N=Nc3ccccc3C(=O)O)c(O)[nH]c12,14,-3,105,1,-4,-27
Cc1ccc(C)c(OCCCC(=O)O)c1,25,-4,655,17*,1,-5
C[C@H](CO)N1C[C@H](C)[C@@H](CN(C)S(=O)(=O)c2cn(C)cn2)Oc2c(NS(=O)(=O)c3ccc(F)cc3)cccc2C1=O,/,/,327,/,/,/
COc1ccc(CCC(=O)Nc2nc(C)c(C(=O)N(C)C)s2)cc1,13,11*,175,13,-4,-8
COc1ccccc1-c1cc(C2CC2)nc(N)c1C#N,8,2,211,2,0,-11
CCOC(=O)COc1c(OC)cc(Cl)cc1C1Nc2ccccc2C(=O)N1c1cccc(C)c1 (stereo not given),19,5.6*,245,-1,-3,-8
CC(=O)N1CCc2cc(S(=O)(=O)CCC(=O)NCc3ccc(F)cc3)ccc21,2,-3,358,0,-2,-8
OC1=C(O)c2nc3ccccc3nc21,0,-2,298,4,-1,-11
Cc1cc(OCC(=O)NCc2ccccn2)c2c(C)c(C)c(=O)oc2c1,20,0,460,3,9.0*,-4
CCOc1ccc2[nH]c(C)c(CN3CCN(CC)CC3)c(=O)c2c1,15,5.2*,766,-2,-2,-32
O=C(/C=C/c1cccc(C(F)(F)F)c1)OCC(=O)N1CCN(c2ccccc2)CC1,/,/,364,/,/,/
O=S(=O)(O)c1cccc2c(N=Nc3ccc(O)c4ncccc34)cccc12,90*,-7,69,8,1,-4
N=c1c(S(=O)(=O)c2ccccc2)cc2c(=O)n3ccccc3nc2n1CCCN1CCOCC1,19,-1,209,-4,9.2*,-2
CSc1ccccc1C(=O)NCc1ccc(C)cc1,7,-1,249,0,-1,-1
COCCNc1c2c(nc3c(-c4ccccc4)c(C)nn13)CCC2,27,-3,689,-2,6,-9
Nc1c(C(=O)Nc2ccc(F)cc2)sc2nc(-c3ccco3)ccc12,74*,-1,398,3,-2,-13
COc1cc2[nH]c(=O)n(C3CCCCC3)c(=O)c2cc1OC,11,-3,251,3,-1,-12
COc1ccc(CCn2c(N)c(C(=O)NCc3ccco3)c3nc4ccccc4nc32)cc1,100*,0,175,-2,0,1
Cc1ccccc1OCC(=O)NCCCNC(=O)c1ccncc1,-7,0,364,-3,1,-4
SMILES,SUMO HTRF inh,IMP-1 inhibitor,T cell modulator,CTSL1 counter,VIM-2 inh,p-CIP stab down
COc1ccc(C(=O)NCc2cccnc2)cc1Br,-6,-3,362,-1,-4,12
O=C(O)c1ccc2c(c1)[C@@H]1C=CC[C@@H]1[C@H](c1ccccn1)N2,/,5.6*,135,2,-2,/
S=c1[nH]nc(-c2ccc(Cl)cc2Cl)n1-c1ccccc1,-3,-6,520,-6,1,0
CCN1CCN(c2nnc(-c3ccccc3)c3ccccc23)CC1,15,-2,326,-1,0,-5
c1ccc(-c2cc(-c3nn4c(-c5ccco5)nnc4s3)c3ccccc3n2)cc1,20,-2,908,8,2,16
CCOC(=O)c1cnc2c(OC)cccc2c1NCc1cccnc1,3,-5,217,1,11*,7
N#CC1(NC(=O)COC(=O)c2cc([N+](=O)[O-])ccc2N2CCCC2)CCCCC1,/,/,208,18*,/,/
CC(C)CC(OC(=O)c1ccco1)C(=O)NC1CCCC1 (stereo not given),-8,2,819,-45,-1,12
COc1ccc(NC(=O)Nc2cccc(C(=O)N3CCOCC3)c2)cc1OC,21,-1,161,17*,-2,-11
Cc1ccc2oc(=O)c3cc(C(=O)NCCN4CCc5ccccc5C4)sc3c2c1,1,-4,258,4,3,-6
Cc1ccccc1-n1c(-c2ccoc2C)n[nH]c1=S,2,-3,85,0,8.6*,-4
Cn1c2ccc(F)cc2c2nc3ccccc3nc21,13,-3,300,3,7.9*,4
CC1CCC(NC(=O)C2CCN(S(=O)(=O)c3ccc4nc5c(c(C(=O)O)c4c3)CC(C)CC5)CC2)CC1 (stereo not given),2,-1,382,19*,1,-6
O=c1cc(CO)oc(CN2CCCC2)c1O,23,8.3*,i,-4,-1,2
O=C1SC(c2ccccc2)=C/C1=C\N1CCCCC1,15,4.8*,168,9,2,-6
FC(F)(F)c1cccc(-c2nnc(-c3ccccc3)c(N3CCOCC3)n2)c1,-18,-1,299,17*,-3,-12
CCN(CC)c1ncnc2c1sc1nc(N3CCOCC3)c3c(c12)CCC3,-8,7.0*,/,/,0,4
O=C(NCc1ccco1)c1cc2nc(-c3cccs3)cc(C(F)(F)F)n2n1,37,-5,324,3,8.6*,-5
CC(=O)N1N=C(c2ccco2)CC1c1cccs1 (stereo not given),14,-2,246,1,-2,-2
Cc1ccc(-n2c(C)n[nH]c2=S)cc1,15,-5,424,-6,-3,-5
C=CCn1c(CSc2nnc(-c3ccccc3)n2C)n[nH]c1=S,0,-2,245,28*,3,-1
O=C(NC1CCCCC1)N1CCCCCCC1,22,0,233,18*,-3,-14
CN1C(=O)/C(=C2\SC(=S)N(CCCCCC(=O)O)C2=O)c2ccccc21,32,0,267,-1,-2,-5
C(=N\Nc1nncc2ccccc12)/c1ccccn1,0,6.5*,305,-1,1,8
